# “And” between values parts separate entries of the source, which are not always exact repeats. Equal entries are not always repeated.
# Test system: Fibroblast
# Test: Multiplex assay against human fibroblast
# Type: toxicity, cell-based
# In short: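 Values for tubulin, mitochondrial-mass and membrane-permeability phenotypes are per cents of cells with healthy nuclei. These cells were identified by CellPathfinder machine-learning gating of live cells that had been stained at seeding with Hoechst33342, BioTracker Green Microtubule Cytoskeleton Dye, MitoTracker Red and Annexin V Alexa Fluor 680 and imaged on a CQ1 microscope at 37°C and 5% CO2 after compound addition. The gating first set Hoechst high-intensity objects apart from normal cells, then split normal cells into healthy, pyknosed or fragmented nuclei, and pyknosed cells into mitotic or apoptotic.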
# [1] = 12 h, 1 µM, compound concentration 1 uM
# [2] = 12 h, 10 µM, compound concentration 10 uM
# [3] = 24 h, 1 µM, compound concentration 1 uM
# [4] = 24 h, 10 µM, compound concentration 10 uM
# [5] = 48 h, 1 µM, compound concentration 1 uM
# [6] = 48 h, 10 µM, compound concentration 10 uM
structure (smiles),measurement,setting,value
N[C@](CC1c2ccccc2Oc2ccccc21)(C(=O)O)[C@H]1C[C@@H]1C(=O)O,Population Apoptotic (%),[1],44% and 58%
same,Population Fragmented Nuclei (%),[1],12% and 18%
same,Population Healthy Nuclei (%),[1],73% and 59%
same,Population Hoechst High Intensity Objects (%),[1],4% and 1%
same,Population Membrane Permeable-Phenotype (%),[1],0% and 7%
same,Population Mitochondria Different-Phenotype (%),[1],1%
same,Population Mitotic Cells (%),[1],56% and 41%
same,Population Normal (%),[1],95% and 98%
same,Population Pyknosed Nuclei (%),[1],13% and 21%
same,Population Tubulin-Different-Phenotype (%),[1],27% and 37%
same,Total Cell Count,[1],189 and 113
same,Population Apoptotic (%),[2],50% and 26%
same,Population Fragmented Nuclei (%),[2],13% and 20%
same,Population Healthy Nuclei (%),[2],66% and 59%
same,Population Hoechst High Intensity Objects (%),[2],1% and 7%
same,Population Membrane Permeable-Phenotype (%),[2],2% and 0%
same,Population Mitochondria Different-Phenotype (%),[2],2% and 7%
same,Population Mitotic Cells (%),[2],50% and 73%
same,Population Normal (%),[2],98% and 92%
same,Population Pyknosed Nuclei (%),[2],20%
same,Population Tubulin-Different-Phenotype (%),[2],22% and 33%
same,Total Cell Count,[2],203 and 119
same,Population Apoptotic (%),[3],68% and 33%
same,Population Fragmented Nuclei (%),[3],12% and 27%
same,Population Healthy Nuclei (%),[3],73% and 49%
same,Population Hoechst High Intensity Objects (%),[3],2% and 4%
same,Population Membrane Permeable-Phenotype (%),[3],2% and 6%
same,Population Mitochondria Different-Phenotype (%),[3],2% and 1%
same,Population Mitotic Cells (%),[3],32% and 66%
same,Population Normal (%),[3],97% and 95%
same,Population Pyknosed Nuclei (%),[3],13% and 22%
same,Population Tubulin-Different-Phenotype (%),[3],25% and 44%
same,Total Cell Count,[3],183 and 123
same,Population Apoptotic (%),[4],57% and 35%
same,Population Fragmented Nuclei (%),[4],10% and 18%
same,Population Healthy Nuclei (%),[4],68% and 66%
same,Population Hoechst High Intensity Objects (%),[4],1% and 2%
same,Population Membrane Permeable-Phenotype (%),[4],1%
same,Population Mitochondria Different-Phenotype (%),[4],3% and 4%
same,Population Mitotic Cells (%),[4],42% and 64%
same,Population Normal (%),[4],98% and 97%
same,Population Pyknosed Nuclei (%),[4],20% and 15%
same,Population Tubulin-Different-Phenotype (%),[4],30% and 34%
same,Total Cell Count,[4],193 and 113
same,Population Apoptotic (%),[5],62% and 23%
same,Population Fragmented Nuclei (%),[5],17% and 36%
same,Population Healthy Nuclei (%),[5],68% and 48%
same,Population Hoechst High Intensity Objects (%),[5],2% and 8%
same,Population Membrane Permeable-Phenotype (%),[5],0% and 9%
same,Population Mitochondria Different-Phenotype (%),[5],2% and 5%
same,Population Mitotic Cells (%),[5],37% and 76%
same,Population Normal (%),[5],97% and 91%
same,Population Pyknosed Nuclei (%),[5],14%
same,Population Tubulin-Different-Phenotype (%),[5],26% and 65%
same,Total Cell Count,[5],189 and 125
same,Population Apoptotic (%),[6],45% and 27%
same,Population Fragmented Nuclei (%),[6],14% and 27%
same,Population Healthy Nuclei (%),[6],68% and 63%
same,Population Hoechst High Intensity Objects (%),[6],5% and 3%
same,Population Membrane Permeable-Phenotype (%),[6],1% and 2%
same,Population Mitochondria Different-Phenotype (%),[6],2%
same,Population Mitotic Cells (%),[6],54% and 72%
same,Population Normal (%),[6],94% and 96%
same,Population Pyknosed Nuclei (%),[6],16% and 9%
same,Population Tubulin-Different-Phenotype (%),[6],32% and 28%
same,Total Cell Count,[6],198 and 115
Cc1noc(-c2ccc(-c3ccc(CC(=O)O)cc3)cc2)c1NC(=O)O[C@H](C)c1ccccc1Cl,Population Apoptotic (%),[1],22% and 58%
same,Population Fragmented Nuclei (%),[1],14% and 21%
same,Population Healthy Nuclei (%),[1],77% and 60%
same,Population Hoechst High Intensity Objects (%),[1],0% and 5%
same,Population Membrane Permeable-Phenotype (%),[1],0% and 5%
same,Population Mitochondria Different-Phenotype (%),[1],1% and 2%
same,Population Mitotic Cells (%),[1],77% and 41%
same,Population Normal (%),[1],100% and 95%
same,Population Pyknosed Nuclei (%),[1],8% and 18%
same,Population Tubulin-Different-Phenotype (%),[1],10% and 26%
same,Total Cell Count,[1],106 and 140
same,Population Apoptotic (%),[2],40% and 29%
same,Population Fragmented Nuclei (%),[2],20% and 17%
same,Population Healthy Nuclei (%),[2],62% and 45%
same,Population Hoechst High Intensity Objects (%),[2],1% and 6%
same,Population Membrane Permeable-Phenotype (%),[2],1% and 2%
same,Population Mitochondria Different-Phenotype (%),[2],6% and 10%
same,Population Mitotic Cells (%),[2],60% and 70%
same,Population Normal (%),[2],98% and 93%
same,Population Pyknosed Nuclei (%),[2],17% and 36%
same,Population Tubulin-Different-Phenotype (%),[2],31% and 57%
same,Total Cell Count,[2],119 and 90
same,Population Apoptotic (%),[3],20% and 52%
same,Population Fragmented Nuclei (%),[3],16% and 30%
same,Population Healthy Nuclei (%),[3],78% and 57%
same,Population Hoechst High Intensity Objects (%),[3],0% and 2%
same,Population Membrane Permeable-Phenotype (%),[3],0% and 1%
same,Population Mitochondria Different-Phenotype (%),[3],1% and 7%
same,Population Mitotic Cells (%),[3],80% and 47%
same,Population Normal (%),[3],100% and 97%
same,Population Pyknosed Nuclei (%),[3],4% and 12%
same,Population Tubulin-Different-Phenotype (%),[3],10% and 28%
same,Total Cell Count,[3],102 and 161
same,Population Apoptotic (%),[4],50% and 32%
same,Population Fragmented Nuclei (%),[4],20% and 26%
same,Population Healthy Nuclei (%),[4],68% and 41%
same,Population Hoechst High Intensity Objects (%),[4],1%
same,Population Membrane Permeable-Phenotype (%),[4],0%
same,Population Mitochondria Different-Phenotype (%),[4],7% and 10%
same,Population Mitotic Cells (%),[4],50% and 67%
same,Population Normal (%),[4],98%
same,Population Pyknosed Nuclei (%),[4],11% and 31%
same,Population Tubulin-Different-Phenotype (%),[4],29% and 65%
same,Total Cell Count,[4],122 and 98
same,Population Apoptotic (%),[5],44% and 60%
same,Population Fragmented Nuclei (%),[5],18% and 35%
same,Population Healthy Nuclei (%),[5],73% and 55%
same,Population Hoechst High Intensity Objects (%),[5],1% and 2%
same,Population Membrane Permeable-Phenotype (%),[5],1% and 5%
same,Population Mitochondria Different-Phenotype (%),[5],1% and 3%
same,Population Mitotic Cells (%),[5],55% and 40%
same,Population Normal (%),[5],98% and 97%
same,Population Pyknosed Nuclei (%),[5],8%
same,Population Tubulin-Different-Phenotype (%),[5],16% and 25%
same,Total Cell Count,[5],112 and 171
same,Population Apoptotic (%),[6],23% and 39%
same,Population Fragmented Nuclei (%),[6],30% and 40%
same,Population Healthy Nuclei (%),[6],55% and 37%
same,Population Hoechst High Intensity Objects (%),[6],4% and 2%
same,Population Membrane Permeable-Phenotype (%),[6],2% and 0%
same,Population Mitochondria Different-Phenotype (%),[6],4% and 10%
same,Population Mitotic Cells (%),[6],76% and 60%
same,Population Normal (%),[6],95% and 97%
same,Population Pyknosed Nuclei (%),[6],13% and 22%
same,Population Tubulin-Different-Phenotype (%),[6],35% and 69%
same,Total Cell Count,[6],133 and 107
